CHOP UPR activ: apoptotic UPR (CHOP) activation; actives 0.34% (n = 330,000); CHO-CHOP luciferase reporter, luminescence; percent of tunicamycin response over DMSO baseline; activation, % at 10 µM;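 active = at 10 µM dose, activation of 40% or more, normalized to positive control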
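Assay system: CHO-CHOP cells, stable luciferase reporter of PERK-eIF2a-CHOP signalling / Buffer or medium: F12 plus 10% serum / Compound dosing: one dose, 10 µM in 0.5% DMSO / Times: 6 h compound treatment, 37 °C / Technique: luciferase luminescence / Read-out: % reporter activation, DMSO baseline versus tunicamycin full activation / Benchmarks: tunicamycin and DMSO controls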
697 NFkB inh: inhibitors of the PMA/ionomycin-induced NF-kB reporter in 697 B cells | 697 B-cell NF-kB luciferase reporter, 16 h | inhibition, % at 4 µM | actives 0.33% (n = 330,000) | AID 435022; in the data active = inhibition above about 35%
UPR XBP1 act: adaptive UPR (XBP1) activation; activation, % at 20 µM; actives 0.33% (n = 330,000); AID 463104; CHO-XBP1 luciferase reporter, IRE1-XBP1 UPR activation, luminescence; percent of tunicamycin response, DMSO as zero;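 active = versus positive control, 20 µM dose yields 30% or more activation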
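Material: IRE1-XBP1 luciferase reporter CHO line / Quantity: one thousand reporter cells per well / Buffer or medium: F12 with 10% serum / Compound: 20 µM single concentration, DMSO 1% / Times: 6 h treatment, 37 °C / Detection: Steady-Glo luciferase glow luminescence, 10 min after reagent addition / Benchmarks: tunicamycin high, DMSO low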
CHOP inhibitor: CHOP inhibition in unfolded protein response; actives 3.8% (n = 220,000); CHO-K1 CHOP-promoter luciferase, tunicamycin-induced, 15-18 h; AID 2732; inhibition, % at 10 µM;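 active = compounds that reduced the stress-induced luciferase reporter signal by more than about 70% of percent inhibition, limit read from the data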
Jurkat NFkB inh: lowers PMA/ionomycin-induced NF-kB signal in Jurkat cells; PMA/ionomycin-induced NF-kB luciferase reporter, luminescence; inhibition, % at 4 µM; actives 0.53% (n = 330,000); AID 435003; in the data active = inhibition above about 50%
CHOP inh conf: confirmation of CHOP induction inhibitors | shares compounds with CHOP inhibitor | CHO-CHOP promoter luciferase reporter, tunicamycin-induced, luminescence | inhibition, % at 10 µM | actives 45% (n = 2,100);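 active = mean of three repeat readings of reporter signal inhibition above a set limit, cut at about 70% in these data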
Jurkat NFkB conf: inhibitors of the PMA/ionomycin-induced NF-kB reporter in Jurkat cells, retest; inhibition, % at 4 µM; shares compounds with Jurkat NFkB inh; Jurkat NF-kB luciferase, 16 h; actives 27% (n = 2,700);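 active = inhibition reaching about 45% at 4 µM in either replicate, limit read from the data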
CHOP UPR conf: apoptotic UPR (CHOP) activation, confirmed. shares compounds with CHOP UPR activ. CHO-CHOP cells, CHOP-luciferase reporter luminescence; percent of tunicamycin response, DMSO as zero. activation, % at 10 µM. actives 64% (n = 1,000). AID 463112; in the data active = activation above about 33%
A number is an active result; 0 = inactive; - = not tested or not shown. The sample as a whole holds a higher share of hits than the screen did.

SMILES	CHOP UPR activ	697 NFkB inh	UPR XBP1 act	CHOP inhibitor	Jurkat NFkB inh	CHOP inh conf	CHOP UPR conf	others
CC(=O)Nc1ccc(NC2=C(Cl)C(=O)c3ccccc3C2=O)cc1	45	0	0	104	0	0	0
COCCCN(C(=O)Cc1coc2cc(C)c(C)cc12)c1c(N)n(Cc2ccccc2)c(=O)[nH]c1=O	0	0	0	-	0	-	-
COc1cccc(C(=O)C(C#N)=C(SC)SC)c1	119	0	0	102	0	118	0
C/C(N)=C(/C#N)C(=O)CSc1cc(C)c2ccccc2n1	0	0	0	0	0	-	-
Cc1cccc(NC(=O)c2cccc(S(=O)(=O)N(C)c3ccccc3)c2)n1	0	0	0	-	0	-	-
Cc1ccc(Cn2ncc(Cl)c(Cl)c2=O)cc1	42	0	0	107	0	0	0
O=C1Nc2ccccc2/C1=C/C(=O)c1cccs1	74	0	0	104	0	0	125
O=C1NN(c2ccccc2)C(=O)/C1=C/c1ccc(Sc2ccc(Cl)cc2)o1	61	-	0	98	-	78	43
Cc1ccc(CC(=O)NCc2cccnc2)cc1	0	0	0	0	0	-	-
Cc1cc(NC(=O)CCS(=O)(=O)c2nc(-c3ccccc3)cc(C(F)(F)F)n2)no1	138	0	0	-	0	0	466
Cc1ccsc1C(=O)OCC(=O)Nc1cccc(S(=O)(=O)N2CCOCC2)c1	0	0	0	0	0	-	-
O=C(CCl)c1ccc(Cc2ncc(C(F)(F)F)cc2Cl)s1	169	0	0	104	0	0	169
Cc1ccc(-c2cc(NC(=O)CCl)n(-c3ccccc3)n2)cc1	82	0	0	-	0	0	99
CCN1CCN(Cc2ccc(NC(=O)c3ccc(C)c(NC(=O)c4c[nH]c5cc(C(F)(F)F)ccc5c4=O)c3)cc2C(F)(F)F)CC1	68	0	0	104	0	114	0
O=C(/C=C/Sc1ccc(C(F)(F)F)cn1)c1ccccc1	84	0	0	104	0	0	47
CC1=NOC(=O)/C1=C\c1ccc(-c2cc(Cl)ccc2Cl)o1	69	0	0	114	0	0	0
O=C(OCc1ccccc1)C1CCCN1C(=O)c1ccccc1[N+](=O)[O-] (centres undefined)	0	0	0	0	0	-	-
COc1cccc(NC(=O)C(=S)NC2CCCCC2)c1	0	0	0	0	0	-	-	Jurkat NFkB conf=0
CN1/C(=C\C(=O)Nc2ccc(F)cc2)C(C)(C)c2ccccc21	0	0	0	0	0	-	-
Cc1nc(NC(=O)/C=C/c2ccccc2)n[nH]1	44	0	0	97	0	0	35
Cc1ccc(/C=C2\CCC3=C2OC(N)=C(C#N)C3c2ccc(C)cc2)cc1 (centres undefined)	92	0	0	98	0	0	81
CCCCc1c(C)nc(N2CCCC2)[nH]c1=O	0	0	0	0	0	-	-
CCOc1cc(NC(=O)CCl)c(OCC)cc1NC(=O)CCl	153	0	0	98	0	79	87
Cc1ccc(N2C(=O)CC(Nc3ccccc3)C2=O)cc1 (centres undefined)	0	0	0	0	0	-	-
Cc1ccc(Sc2ccc(/C=C3/C(=O)NN(c4ccccc4)C3=O)o2)cc1	44	0	0	98	0	0	40
SMILES	CHOP UPR activ	697 NFkB inh	UPR XBP1 act	CHOP inhibitor	Jurkat NFkB inh	CHOP inh conf	CHOP UPR conf	others
Cc1ccc(C)c(NC(=O)COC(=O)c2cc(=O)c3ccccc3o2)c1	0	0	0	-	0	-	-
OC(COCc1ccc(Cl)cc1)CN1CCN(c2ccccn2)CC1 (centres undefined)	0	0	0	0	0	-	-
CCOC(=O)/C(=C\c1ccc(Cl)cc1)c1nc2sc(C)c(C)c2c(=O)[nH]1	59	0	0	107	0	0	198
Cc1nc2ccc(NC(=O)CSc3ccccc3)cc2s1	0	0	0	-	0	-	-
CC(C)(C)NC(=O)C(=O)NNC(=O)COc1ccc(Br)cc1	0	0	0	0	0	-	-
O=C(COC(=O)c1ccc(Cl)cc1Cl)Nc1cccc(S(=O)(=O)NC2=NCCC2)c1	0	0	0	-	0	-	-
Cc1ccc(OCCOCCOc2cccc3cccnc23)c(Br)c1	0	0	0	0	0	-	-
Cc1nc2ccccc2c(=O)n1-c1cccc(NC(=O)c2cccs2)c1	0	0	0	-	0	-	-
Fc1ccc(Sc2nc(-c3ccccc3)nnc2C(F)(F)F)cc1	41	0	0	112	0	0	0
Nc1ccc(-c2nc3cc([N+](=O)[O-])ccc3o2)cc1	0	0	0	0	0	-	-	Jurkat NFkB conf=0
CCc1ccc2[nH]c3nc(SCC(=O)NCC4CCCO4)nnc3c2c1 (centres undefined)	0	0	0	-	0	-	-
CCCCCCCn1c2c(c(=N)c3c1CCC3)CCCC2	-	-	-	0	-	-	-
CC(=O)N(C1=C(Cl)C(=O)c2ccccc2C1=O)C1CCCCC1	53	0	0	102	0	113	0
Cc1ccc(NN2C(=O)C=C(c3ccccc3)C2=O)cc1	54	0	0	107	0	0	172
CN(C)S(=O)(=O)c1cccc(C(=O)Nc2ccc3c(c2)CCC3)c1	0	0	0	-	0	-	-	Jurkat NFkB conf=0
O=C(CC(c1ccccc1)c1cc(Cl)ccc1O)NCCCN1CCOCC1 (centres undefined)	0	0	0	-	0	-	-
CCOC(=O)C1=C(Cc2ccc(Cl)cc2)C(=O)c2ccccc2C1=O	118	0	0	107	0	0	37
COc1ccccc1N1CCN(Cc2ccc(O)c3ncccc23)CC1	113	0	0	102	0	0	97
O=C(Nc1cccc(NC(=O)c2ccco2)c1)c1ccccc1	0	0	0	-	0	-	-
O=C(CSc1nnc(CNC(=O)c2ccccc2)o1)NCc1ccccc1Cl	0	0	0	-	0	-	-
CC1=NOC(=O)/C1=C/c1ccc(-c2ccc(Cl)cc2)o1	265	0	0	109	0	0	34
CCOc1cc(C=C(C(=O)OC)C(=O)OC)ccc1OCc1ccc([N+](=O)[O-])cc1	220	0	0	99	0	0	242
O=C1CC(c2cccc(Cl)c2)CC(O)=C1C=Nc1cccc(Cl)c1 (centres undefined)	52	0	0	99	0	72	0
CCOC(=O)Cc1csc(NC(=O)Nc2ccc(OC(F)(F)F)cc2)n1	0	0	0	0	0	-	-
O=S(=O)(c1ccc(Cl)cc1)c1snnc1-c1ccccc1	64	0	0	-	53	0	55	Jurkat NFkB conf=0
CCOC(=O)c1cnc2c(ccc3ccccc32)c1N	0	0	0	-	0	-	-	Jurkat NFkB conf=0

Bioassay records as filed in PubChem BioAssay.
